In ChEMBL document CHEMBL2424615, “Design, synthesis, and characterization of novel tetrahydropyran-based bacterial topoisomerase inhibitors with potent anti-gram-positive activity” (J Med Chem, 2013):
pIC50: −log10 of the molar value.

Tests used:
Staphylococcus aureus [1] = test: Spontaneous resistance frequency for Staphylococcus aureus ATCC 25923 at 4 times MIC to 16 times MIC after 48 hrs relative to NXL-101; type: functional
Procedure, shortened: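 Incubated 48 h at 37 °C. Frequency calculated as resistant colonies divided by viable bacteria plated, with the viable count taken on drug-free agar.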

Escherichia coli = test: Antibacterial activity against wild type Escherichia coli ATCC 25922 assessed as growth inhibition by broth microdilution method; type: functional
[2] = Inhibition of wild type Escherichia coli ATCC 25922 DNA gyrase subunit 2GyrA/2GyrB assessed as pBR322 supercoiling after 1 hr
Pseudomonas aeruginosa = test: Antibacterial activity against wild type Pseudomonas aeruginosa ATCC 27853 assessed as growth inhibition by broth microdilution method; type: functional
Staphylococcus aureus [3] = test: Antibacterial activity against NXL-101-resistant Staphylococcus aureus A-234 harboring DNA gyrase subunit A D83N mutant assessed as growth inhibition by broth microdilution method; type: functional
hERG (KCNH2) = hERG (KCNH2) (Homo sapiens, UniProt Q12809); test: Inhibition of human ERG expressed in CHO cells at 10 uM after 3 mins by patch clamp assay relative to control; type: cell-based; settings: CHO cells that express human ERG
Topoisomerase IV = Topoisomerase IV (Staphylococcus aureus, UniProt P0C1S7+P0C1U9); test: Inhibition of wild type Staphylococcus aureus ATCC 29213 topoisomerase-4 subunit 2GrlA/2GrlB assessed as pBR322 relaxation after 1 hr; type: protein-complex assay
[4] = Inhibition of wild type Escherichia coli ATCC 25922 DNA topoisomerase-4 subunit 2ParC/2ParE assessed as pBR322 relaxation after 1 hr
DNA gyrase = DNA gyrase (Staphylococcus aureus, UniProt P0A0K8+P20831); test: Inhibition of wild type Staphylococcus aureus DNA gyrase subunit 2GyrA/2GyrB assessed as pBR322 supercoiling after 1 hr; type: protein-complex assay
Streptococcus pneumoniae [5] = test: Antibacterial activity against wild type Streptococcus pneumoniae ATCC 49619 assessed as growth inhibition by broth microdilution method; type: functional
Staphylococcus aureus [6] = test: Antibacterial activity against wild type Staphylococcus aureus ATCC 29213 assessed as growth inhibition by broth microdilution method; type: functional
[7] = Intrinsic clearance in human liver microsomes at 1 uM; type: ADME, Microsome; settings: read-out: CLH
[8] = Intrinsic clearance in rat liver microsomes at 1 uM; type: ADME, Microsome; settings: read-out: CLH
[9] = Fraction unbound in Wistar rat plasma at 1 mg/kg, iv administered as bolus dose and 10 mg/kg, po; type: ADME, organism-based
[10] = Half life in Wistar rat at 1 mg/kg, iv administered as bolus dose and 10 mg/kg, po; type: ADME, organism-based; settings: in vivo
Procedure, shortened: (§1)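 Male Wistar rats (n = 3) dosed by iv bolus (0.5 or 1 mg/kg) or orally (1 or 10 mg/kg); iv vehicles included pH 4.5 aqueous solution, 5% DMSO in water, or 10% PG/10% PEG400 in water pH 7; oral as pH 5.6 aqueous suspension or microsuspension in 7.5% modified gelatin. Blood sampled by preimplanted catheter over 24 h; plasma by LC-MS/MS, LOQ 1.5 ng/mL.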

[11] = AUC in Wistar rat at 10 mg/kg, po; type: ADME, organism-based; parameters: dose 10 mg/kg, route oral; settings: plasma; procedure, shortened: as §1
[12] = Volume of distribution at steady state in Wistar rat at 1 mg/kg, iv administered as bolus dose and 10 mg/kg, po; type: ADME, organism-based; settings: in vivo, read-out: Vdss; procedure, shortened: as §1
[13] = Oral bioavailability in Wistar rat at 10 mg/kg; type: ADME, organism-based; settings: in vivo; procedure, shortened: as §1
[14] = Intrinsic clearance in mouse liver microsomes at 1 uM; type: ADME, Microsome; settings: read-out: CLH
[15] = Clearance in Wistar rat at 1 mg/kg, iv administered as bolus dose; type: ADME, organism-based; parameters: dose 1 mg/kg, route intravenous; settings: in vivo; procedure, shortened: as §1
[16] = AUC in Wistar rat at 1 mg/kg, iv administered as bolus dose; type: ADME, organism-based; parameters: dose 1 mg/kg, route intravenous; settings: plasma; procedure, shortened: as §1
Rattus norvegicus [17] = test: Unbound clearance in Wistar rat at 1 mg/kg, iv administered as bolus dose and 10 mg/kg, po; type: ADME, organism-based; settings: in vivo; procedure, shortened: as §1
Staphylococcus aureus [18] = test: Antibacterial activity against methicillin-resistant Staphylococcus aureus clinical isolate assessed as growth inhibition by broth microdilution method; type: functional
Streptococcus pneumoniae [19] = test: Antibacterial activity against Streptococcus pneumoniae clinical isolate assessed as growth inhibition by broth microdilution method; type: functional
Haemophilus influenzae = test: Antibacterial activity against Haemophilus influenzae clinical isolate assessed as growth inhibition by broth microdilution method; type: functional
[20] = Clearance in Wistar rat at 0.5 mg/kg, iv; type: ADME, organism-based; parameters: dose 0.5 mg/kg, route intravenous; settings: in vivo; procedure, shortened: as §1
[21] = AUC in Wistar rat at 0.5 mg/kg, iv; type: ADME, organism-based; parameters: dose 0.5 mg/kg, route intravenous; settings: plasma; procedure, shortened: as §1
[22] = Oral bioavailability in Wistar rat at 1 mg/kg; type: ADME, organism-based; settings: in vivo; procedure, shortened: as §1
[23] = system: Staphylococcus epidermidis; test: Antibacterial activity against Staphylococcus epidermidis clinical isolate assessed as growth inhibition by broth microdilution method; type: functional
Moraxella catarrhalis = test: Antibacterial activity against Moraxella catarrhalis clinical isolate assessed as growth inhibition by broth microdilution method; type: functional
[24] = AUC in Wistar rat at 1 mg/kg, po; type: ADME, organism-based; parameters: dose 1 mg/kg, route oral; settings: plasma; procedure, shortened: as §1
Streptococcus pyogenes = test: Antibacterial activity against Streptococcus pyogenes clinical isolate assessed as growth inhibition by broth microdilution method; type: functional
[25] = Half life in Wistar rat at 0.5 mg/kg, iv and 1 mg/kg, po; type: ADME, organism-based; settings: in vivo; procedure, shortened: as §1
Enterococcus faecalis = test: Antibacterial activity against Enterococcus faecalis clinical isolate assessed as growth inhibition by broth microdilution method; type: functional
[26] = Fraction unbound in Wistar rat plasma at 0.5 mg/kg, iv and 1 mg/kg, po; type: ADME, organism-based
Rattus norvegicus [27] = test: Unbound clearance in Wistar rat at 0.5 mg/kg, iv and 1 mg/kg, po; type: ADME, organism-based; settings: in vivo; procedure, shortened: as §1
Staphylococcus aureus [28] = test: Antistaphylococcal activity against Staphylococcus aureus DSM 11823 in neutropenic NMRI mouse thigh infection model assessed as reduction of log10cfu in thigh at 40 mg/kg, sc measured after 6 hrs; type: functional; settings: route subcutaneous
Procedure, shortened: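 Mice made neutropenic with ip cyclophosphamide, 150 mg/kg on day -4 and 100 mg/kg on day -1. Log-phase S. aureus (A580 0.3-0.9), 0.05 ml inoculum given im into both thighs 2 h before sc dosing in 5% mannitol in water at 10 ml/kg. Thighs homogenized, serially diluted and plated for CFU 6 h post infection.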

Staphylococcus aureus [29] = test: Antistaphylococcal activity against Staphylococcus aureus DSM 11823 assessed as growth inhibition by broth microdilution method; type: functional
[30] = Volume of distribution at steady state in Wistar rat at 0.5 mg/kg, iv and 1 mg/kg, po; type: ADME, organism-based; settings: in vivo, read-out: Vdss; procedure, shortened: as §1
Staphylococcus aureus [31] = test: Antibacterial activity against fluoroquinolone-resistant Staphylococcus aureus clinical isolate assessed as growth inhibition by broth microdilution method; type: functional
Streptococcus agalactiae = test: Antibacterial activity against Streptococcus agalactiae clinical isolate assessed as growth inhibition by broth microdilution method; type: functional
Enterococcus faecium = test: Antibacterial activity against vancomycin-resistant Enterococcus faecium clinical isolate assessed as growth inhibition by broth microdilution method; type: functional

## COc1ccc2ncc(F)c([C@@H](O)[C@H](O)[C@@H]3CC[C@@H](NCc4ccc5c(n4)NC(=O)CS5)CO3)c2n1
Staphylococcus aureus [1]
  fold change (FC): 10
Escherichia coli
  MIC: 1 µg/mL
[2]
  pIC50: 6.30
Pseudomonas aeruginosa
  MIC: > 8 µg/mL
Staphylococcus aureus [3]
  MIC: 0.25 µg/mL
hERG (KCNH2)
  inhibition at 0.05 h, 10 µM: 54%
Topoisomerase IV
  pIC50: 6.30
[4]
  pIC50: 7.52
DNA gyrase
  pIC50: 7.52
Streptococcus pneumoniae [5]
  MIC: 0.06 µg/mL
Staphylococcus aureus [6]
  MIC: 0.03 µg/mL

## COc1cnc2cccc([C@@H](O)[C@H](O)[C@@H]3CC[C@@H](NCc4ccc5c(n4)NC(=O)CS5)CO3)c2n1
Escherichia coli
  MIC: 2 µg/mL
[2]
  pIC50: 6.30
Pseudomonas aeruginosa
  MIC: > 8 µg/mL
[7]
  microsomal CLint at 1 µM: 45 µL/min/mg
[8]
  microsomal CLint at 1 µM: 92 µL/min/mg
Staphylococcus aureus [3]
  MIC: 0.5 µg/mL
hERG (KCNH2)
  inhibition at 0.05 h, 10 µM: 55%
Topoisomerase IV
  pIC50: 5.70
[4]
  pIC50: 6.90
DNA gyrase
  pIC50: 7.52
[9]
  fraction unbound: 0.18
[10]
  half-life: 5.9 h
[11]
  AUC: 817 ng·h/mL
[12]
  Vd: 18 L/kg
[13]
  bioavailability: 26%
[14]
  microsomal CLint at 1 µM: 39 µL/min/mg
Streptococcus pneumoniae [5]
  MIC: 0.06 µg/mL
[15]
  clearance: 53 mL/min/kg
[16]
  AUC: 313 ng·h/mL
Staphylococcus aureus [6]
  MIC: 0.03 µg/mL
Rattus norvegicus [17]
  CL free: 294 mL/min/kg

## COc1ccc2ncc(F)c([C@@H](O)[C@H](O)[C@@H]3CC[C@@H](NCc4cc5c(cn4)OCCS5)CO3)c2n1
Staphylococcus aureus [1]
  fold change (FC): 10
Escherichia coli
  MIC: 8 µg/mL
[2]
  pIC50: 5.10
Staphylococcus aureus [18]
  MIC50: ≤ 0.015 µg/mL
  MIC90: 0.03 µg/mL
Streptococcus pneumoniae [19]
  MIC50: 0.06 µg/mL
  MIC90: 0.125 µg/mL
Haemophilus influenzae
  MIC50: 0.5 µg/mL
  MIC90: 4 µg/mL
Pseudomonas aeruginosa
  MIC: > 8 µg/mL
[7]
  microsomal CLint at 1 µM: 30 µL/min/mg
[8]
  microsomal CLint at 1 µM: 344 µL/min/mg
Staphylococcus aureus [3]
  MIC: 2 µg/mL
[20]
  clearance: 8.7 mL/min/kg
hERG (KCNH2)
  inhibition at 0.05 h, 10 µM: 19%
Topoisomerase IV
  pIC50: 5.10
[4]
  pIC50: 6.90
DNA gyrase
  pIC50: 7.52
[21]
  AUC: 959 ng·h/mL
[22]
  bioavailability: 41%
[23]
  MIC50: 0.06 µg/mL
  MIC90: 0.25 µg/mL
Moraxella catarrhalis
  MIC50: 0.03 µg/mL
  MIC90: 0.125 µg/mL
[24]
  AUC: 776 ng·h/mL
Streptococcus pyogenes
  MIC50: 0.03 µg/mL
  MIC90: 0.06 µg/mL
[25]
  half-life: 3 h
Enterococcus faecalis
  MIC50: 0.5 µg/mL
  MIC90: 0.5 µg/mL
[26]
  fraction unbound: 0.017
[14]
  microsomal CLint at 1 µM: 291 µL/min/mg
Rattus norvegicus [27]
  CL free: 512 mL/min/kg
Staphylococcus aureus [28]
  log10cfu: 1
Streptococcus pneumoniae [5]
  MIC: ≤ 0.015 µg/mL
Staphylococcus aureus [29]
  MIC: 0.06 µg/mL
[30]
  Vd: 1 L/kg
Staphylococcus aureus [31]
  MIC50: ≤ 0.015 µg/mL
  MIC90: 0.03 µg/mL
Streptococcus agalactiae
  MIC50: 0.25 µg/mL
  MIC90: 0.5 µg/mL
Staphylococcus aureus [6]
  MIC: ≤ 0.015 µg/mL
Enterococcus faecium
  MIC50: 0.25 µg/mL
  MIC90: 1 µg/mL

## COc1ccc2nccc(CC[C@@H]3CC[C@@H](NCc4ccc5c(n4)NC(=O)CS5)CO3)c2n1
Escherichia coli
  MIC: 1 µg/mL
[2]
  pIC50: 6.92
Pseudomonas aeruginosa
  MIC: > 8 µg/mL
[7]
  microsomal CLint at 1 µM: 347 µL/min/mg
[8]
  microsomal CLint at 1 µM: > 1250 µL/min/mg
Staphylococcus aureus [3]
  MIC: 1 µg/mL
Topoisomerase IV
  pIC50: 6.30
DNA gyrase
  pIC50: 7.52
[10]
  half-life: 1.2 h
[11]
  AUC: 1320 ng·h/mL
[12]
  Vd: 3.2 L/kg
[13]
  bioavailability: 29%
[14]
  microsomal CLint at 1 µM: 954 µL/min/mg
Streptococcus pneumoniae [5]
  MIC: 0.06 µg/mL
[15]
  clearance: 36 mL/min/kg
[16]
  AUC: 463 ng·h/mL
Staphylococcus aureus [6]
  MIC: 0.03 µg/mL
